hERG rescue: shields human hERG channel from block by proarrhythmic agents; Q12809; CHO-hERG, FluxOR thallium flux, dofetilide IC70 present; activation (rescue from dofetilide block), less the hit threshold, % at 10 µM; 0.51% of 310,000 active; AID 1511;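 active = activation above the mean of controls blocked by dofetilide plus 5 SD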;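 note: thallium influx through hERG after potassium depolarization seen as dye fluorescence rise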
Kir21 inh: inhibitors of mouse Kir2.1 inward-rectifier potassium channel; 0.85% of 310,000 active; B-score at 10 µM; P35561; HEK293-Kir2.1, FluxOR thallium flux fluorescence; active compounds read low; AID 1672;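 active = fluorescence ratio B-score at or below minus 3 SD of library scores, with starting-brightness B-score within 2 SD, cut at about -4.2 in these data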;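 note: channel flux triggered by added potassium and thallium sulfate stimulus; B-score of peak minus minimum fluorescence over baseline after thallium stimulus; more negative B-score means stronger Kir2.1 block with less thallium influx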
KCNQ1 act: potentiates or activates the human KCNQ1 potassium channel | P51787 | 0.35% of 310,000 active | AID 2648 | B-score at 10 µM | CHO-K1 KCNQ1, thallium flux FluxOR fluorescence; active compounds read high;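 active = fluorescence ratio B-score, a plate-corrected score, at least three library SD, with initial intensity B-score within 5 SD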
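System: CHO-K1 cells stably expressing KCNQ1 / Medium: assay buffer for compound exposure, DMSO matched across wells / Reagent: thallium- and potassium-containing depolarizing buffer / Compound: one concentration, matched DMSO / Incubation: 20 min compound pretreatment at room temperature / Measured by: kinetic FluxOR fluorescence, 10 s baseline plus 110 s post-stimulus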
KCNK9 block: blocks the human KCNK9 two-pore domain potassium channel | Q9NPC2 | 1.2% of 310,000 active | HEK293 KCNK9, FluxOR thallium flux fluorescence; active compounds read low | B-score at 10 µM;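 active = ratio B-score over 3 SD below the library mean, with starting fluorescence within 5 SD of its mean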;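 note: negative B-score means less thallium flux so channel inhibition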
Target sequence (Q9NPC2 whole entry, looked up, the tested form may be a part): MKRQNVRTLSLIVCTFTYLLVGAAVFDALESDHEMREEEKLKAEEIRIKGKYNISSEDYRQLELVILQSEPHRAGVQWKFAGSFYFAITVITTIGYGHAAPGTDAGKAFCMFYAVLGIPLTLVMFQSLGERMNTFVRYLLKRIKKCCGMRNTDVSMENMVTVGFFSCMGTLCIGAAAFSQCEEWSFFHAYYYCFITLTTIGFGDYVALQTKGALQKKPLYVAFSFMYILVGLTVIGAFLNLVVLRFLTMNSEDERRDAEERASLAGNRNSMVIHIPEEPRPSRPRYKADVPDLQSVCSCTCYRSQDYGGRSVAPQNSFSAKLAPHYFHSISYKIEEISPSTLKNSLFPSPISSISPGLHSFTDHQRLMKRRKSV
KCNK3 inh: human KCNK3 channel inhibition, primary screen; O14649; CHO-KCNK3 thallium flux, FluxOR fluorescence; active compounds read low; B-score at 10 µM; 0.84% of 340,000 active;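 active = B-score under library mean minus 4 SD, starting fluorescence ratio at most library mean plus 5 SD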;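 note: more negative B-score means stronger inhibition of thallium flux through KCNK3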
Target sequence (O14649 whole entry, looked up): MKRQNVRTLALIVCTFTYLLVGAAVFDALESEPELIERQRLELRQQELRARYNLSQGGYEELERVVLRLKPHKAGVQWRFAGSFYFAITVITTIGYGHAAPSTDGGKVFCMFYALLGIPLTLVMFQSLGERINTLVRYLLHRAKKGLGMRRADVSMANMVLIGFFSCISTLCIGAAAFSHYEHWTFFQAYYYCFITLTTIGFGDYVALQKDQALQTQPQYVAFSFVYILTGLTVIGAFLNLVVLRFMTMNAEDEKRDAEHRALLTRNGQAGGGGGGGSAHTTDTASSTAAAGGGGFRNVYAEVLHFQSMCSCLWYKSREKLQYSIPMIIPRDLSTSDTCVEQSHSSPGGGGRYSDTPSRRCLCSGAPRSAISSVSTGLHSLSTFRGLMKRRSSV
KCNQ1 inh: inhibitors of human KCNQ1 potassium channel; P51787; CHO-K1 KCNQ1, FluxOR thallium flux fluorescence; active compounds read high; B-score at 10 µM; 1.3% of 310,000 active; AID 2642;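 active = compounds whose thallium flux B-score, printed positive for inhibition, exceeds three library SD while starting fluorescence stays within three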;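 note: channel opened by potassium depolarization with thallium stimulus after 20 min compound exposure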
KCNK9 block conf: confirmation of human KCNK9 potassium channel inhibitors; inhibition, % at 10 µM; 43% of 4,900 active; HEK293 KCNK9 cells, FluxOR thallium flux fluorescence; AID 492992; shares compounds with KCNK9 block;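 active = thallium signal inhibited by more than 5 SD of the compound-free buffer control wells, on both duplicate plates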
Kir2-1 spec: mouse Kir2.1 off-target activity of KCNK9 modulators | shares compounds with KCNK9 block | Kir2.1 cells, FluxOR thallium flux fluorescence | inhibition, % at 10 µM | 4% of 4,900 active | AID 492993;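 active = thallium signal drop more than 5 SD beyond the mean of the no-compound control wells, seen in both duplicate plates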;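 note: signal is fluorescence rise after thallium addition divided by baseline fluorescence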
KCNK9 uninduced: non-induced cell nonspecific activity of KCNK9 modulators | AID 492997 | non-induced KCNK9-HEK293, FluxOR thallium flux | shares compounds with KCNK9 block | inhibition, % at 10 µM | 40% of 4,900 active;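 active = thallium signal drop beyond 5 SD of the untreated control mean, on both duplicate plates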
KCNK3 inh conf: human KCNK3 channel inhibition, confirmation assay; shares compounds with KCNK3 inh; CHO-KCNK3 thallium flux, FluxOR fluorescence; 0% buffer, 100% carvedilol maximal block; ratio percent of control, % at 10 µM; 99% of 2,400 active;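 active = ratio percent of control, averaged over triplicates, above buffer control mean plus 5 SD, cut at about 64% in these data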;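 note: ratio is the fluorescence rise from min to max over baseline after thallium stimulus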
KCNK3 noninduced: counter-screen for KCNK3 inhibitors: effect in non-induced cells. shares compounds with KCNK3 inh. non-induced KCNK3 parental cells, FluxOR thallium flux; active compounds read low. thallium flux ratio (lower = more inhibition) at 10 µM. 40% of 2,400 active. AID 651747;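 active = thallium flux ratio, averaged over three wells, more than 5 SD below the buffer control mean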;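 note: host cells are CHO cells without KCNK3 induction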
Each line names hits and unclear results; the compound was inactive in the other large screens (follow-up assays come after a bar, where shown). In the library only some 3.8% were active in any assay of this set; here they are far more common.

COC(=O)C1=C(c2cccc(C#N)c2)C[C@@H]2CC[C@H]1N2C(=O)NC1CCCCC1	none (no result: hERG rescue, Kir21 inh, KCNQ1 act, KCNK9 block, KCNQ1 inh)
Cc1cc(OCC(=O)O)c2c3c(c(=O)oc2c1)CCCC3	none
CCCCNC(=O)c1c(N)n(CCCOC)c2nc3ccccc3nc12	KCNK9 block -8.73 | KCNK9 block conf inactive | Kir2-1 spec inactive | KCNK9 uninduced inactive
COC(=O)C(O)(c1ccc(NC(=S)NC(=O)c2ccccc2)cc1)C(F)(F)F (stereo not drawn)	KCNK9 block -9.65 | KCNK9 block conf 46.0% | Kir2-1 spec inactive | KCNK9 uninduced 25.5%
O=C1/C(=C\c2ccc(Cl)c(Cl)c2)N2CCC1CC2	none | KCNK9 block conf inactive | Kir2-1 spec inactive | KCNK9 uninduced inactive
CSc1ccc(CN2CCN(C(=O)Cc3ccccc3)CC2)cc1	none
O=C(Cc1ccccc1)Oc1cccc(N2C(=O)CCC2=O)c1	none
CCOC(=O)C1(CCc2ccccc2)CCN(Cc2csc(C(C)=O)c2)CC1	none | KCNK9 block conf inactive | Kir2-1 spec inactive | KCNK9 uninduced inactive
C#CC1(O)CCC2C3CCC4=C/C(=N/OCC(=O)NCC(=O)NC(C(=O)O)C(C)C)CC[C@]4(C)C3CC[C@@]21C (stereo partly drawn)	none
CCOC(=O)C1(CCOc2ccccc2)CCN(Cc2ccccc2OC)CC1	none | KCNK9 block conf inactive | Kir2-1 spec inactive | KCNK9 uninduced inactive
Cc1ccccc1-n1c(C)cc(/C=C2/C(=O)NC(=O)N(Cc3ccco3)C2=O)c1C	KCNK9 block -15 | KCNK9 block conf 34.5% | Kir2-1 spec inactive | KCNK9 uninduced 32.0% | KCNK3 inh conf 137.7 | KCNK3 noninduced 0.109
COC(=O)c1cn(C(=O)c2cccc3ccccc23)c2ccccc12	none
CC(C)(C)c1cc(OC(=O)Cc2ccccc2)ccc1O	KCNK9 block -12.4 | KCNK9 block conf 58.0% | Kir2-1 spec inactive | KCNK9 uninduced 30.0%
CC(C)C12CN3CC(C(C)C)(CN(C1)C3c1cccnc1)C2=O (stereo not drawn)	none
Cc1ccccc1N1CCN(C2CCCN(C(=O)COc3ccccc3)C2)CC1 (stereo not drawn)	none | KCNK9 block conf inactive | Kir2-1 spec inactive | KCNK9 uninduced inactive
Cc1ccc(OCCn2cccc2/C=C2/C(=O)NC(=O)N(Cc3ccco3)C2=O)cc1	none | KCNK9 block conf inactive | Kir2-1 spec inactive | KCNK9 uninduced inactive
Cc1nn(CCC#N)c2c1P(=S)(N1CCCC1)OC(c1ccc(F)cc1)=N2 (stereo not drawn)	none | KCNK9 block conf inactive | Kir2-1 spec inactive | KCNK9 uninduced inactive
COc1cc(C)c(CN2CCN(c3ccccc3)CC2)cc1C	none | KCNK9 block conf inactive | Kir2-1 spec inactive | KCNK9 uninduced inactive
COC(=O)C1=C(c2ccc(F)cc2F)C[C@@H]2CC[C@H]1N2C(=O)N1CCC(C)CC1	none (no result: hERG rescue, Kir21 inh, KCNQ1 act, KCNK9 block, KCNQ1 inh)
Clc1ccc(N2CC2c2ccncc2)cc1 (stereo not drawn)	none
CSc1ccc(C(=O)C2CCCN(Cc3cc4ccccc4[nH]3)C2)cc1 (stereo not drawn)	none | KCNK9 block conf inactive | Kir2-1 spec 49.5% | KCNK9 uninduced inactive
COc1ccccc1CN1CCCC(C(=O)c2ccccc2SC)C1 (stereo not drawn)	none | KCNK9 block conf inactive | Kir2-1 spec inactive | KCNK9 uninduced inactive
Cn1cccc1/C=C1\C(=O)NC(=O)N(Cc2ccco2)C1=O	none
O=C1/C(=C\c2cc3c(cc2Cl)OCO3)N2CCC1CC2	none | KCNK9 block conf inactive | Kir2-1 spec inactive | KCNK9 uninduced inactive
CN1C[C@@H]2C[C@@H](c3cccn3-c3ccccn3)N3CCC[C@@]23C1=O	none
COC(=O)C1=C(c2ccc(F)cc2F)C[C@@H]2CC[C@H]1N2C(=O)NCCOc1ccc(OC)cc1	none (no result: hERG rescue, Kir21 inh, KCNQ1 act, KCNK9 block, KCNQ1 inh)
CCCNC(=O)N1[C@H]2CC[C@@H]1C(C(=O)OC)=C(c1ccc(OC)c(OC)c1)C2	none (no result: hERG rescue, Kir21 inh, KCNQ1 act, KCNK9 block, KCNQ1 inh)
CC1CCCCN1Cc1ccc(Cl)nc1 (stereo not drawn)	none
O=C(NCCO)c1nsnc1NCCCl	none
CCCCn1c(O)c(C(CC)=NCc2ccc3c(c2)OCO3)c(=O)[nH]c1=O	KCNK9 block -6.89, KCNK3 inh -9.72 | KCNK3 inh conf 117.3 | KCNK3 noninduced inactive
COC(=O)c1ccc(COc2cc(C)cc3oc(=O)c4c(c23)CCCC4)o1	KCNK9 block -13, KCNK3 inh -9.05 | KCNK9 block conf 26.5% | Kir2-1 spec inactive | KCNK9 uninduced inactive | KCNK3 inh conf 100.3 | KCNK3 noninduced inactive
CCOc1cc2c(cc1OCC)-n1cccc1C(c1ccc(C(C)C)cc1)NC2 (stereo not drawn)	none
CCCCn1c(O)c(/C=C/C=Nc2ccccc2)c(=O)[nH]c1=O	KCNK9 block -9.2 | KCNK9 block conf inactive | Kir2-1 spec inactive | KCNK9 uninduced 54.5%
O=C1NCCCCC1(Cl)Cl	none (no result: hERG rescue, Kir21 inh, KCNQ1 act, KCNK9 block, KCNQ1 inh)
CSc1ccc(CN2CCN(Cc3ccccc3Cl)CC2)cc1	Kir21 inh -4.92 | KCNK9 block conf inactive | Kir2-1 spec 41.0% | KCNK9 uninduced inactive
C[C@]12N[C@H](Cc3ccccc31)c1ccccc12	none
COC(=O)C1=C(c2cc3ccccc3s2)C[C@@H]2CC[C@H]1N2C(=O)NCc1ccc(F)cc1	none
COc1ccc(OC)c(NP(=O)(Oc2ccc(Cl)cc2)Oc2ccc(Cl)cc2)c1	KCNK9 block -11.2 | KCNK9 block conf 76.0% | Kir2-1 spec inactive | KCNK9 uninduced 44.0%
COCCCn1c(N)c(C(=O)OCCOC)c2nc3ccccc3nc21	none
O=C1C2CCCC1C(N1CCCCC1)CC2 (stereo not drawn)	none
Cc1ccccc1CN1CCCN(Cc2ccc(Cl)cc2)S1(=O)=O	KCNK9 block -20.9 | KCNK9 block conf 72.0% | Kir2-1 spec inactive | KCNK9 uninduced 38.0% | KCNK3 inh conf 119.3 | KCNK3 noninduced inactive
Cn1c(O)c(/C=C/C=Nc2ccccc2)c(=O)n(C)c1=O	none

Compound activity from PubChem BioAssay.
